Hits are enriched below; roughly 2.7% of the tested compounds scored in any of these assays.
VIM-2 inhibitor: blocks Pseudomonas aeruginosa VIM-2 metallo-beta-lactamase; purified VIM-2, nitrocefin hydrolysis, epi-absorbance fluorescence; inhibition, % at 5.6 µM; hit rate 0.89% among 290,000; AID 1527;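 active = inhibition above the mean of all tested compounds plus 3 SD, cutoff set per screening run, cut at about 7.5% in these data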;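 also: red hydrolysis product quenches plate fluorescence so inhibitors raise well fluorescence; 0% = enzyme with DMSO and 100% = DMSO without enzyme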
PfM18AAP inh: blocks P. falciparum M18 aspartyl aminopeptidase. AID 1822. inhibition, % at 7.35 µM. recombinant PfM18AAP, H-Glu-NHMec fluorogenic cleavage. hit rate 1.2% among 290,000;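 active = inhibition above the campaign mean inhibition over all tested compounds plus 3 SD, cut at about 28% in these data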;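 also: 0% = plate median of test compound wells and 100% = 2 mM ZnCl2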
Fh CTSL1 inh: cathepsin L1 inhibition, PFM18AAP counter-screen. inhibition, % at 5.96 µM. recombinant F. hepatica cathepsin L1, Z-Leu-Arg-MCA fluorescence. hit rate 0.49% among 300,000;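 active = inhibition above the mean of all tested compounds plus 3 SD, set per screening campaign, cut at about 17% in these data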;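 also: 0% = plate median of test compound wells and 100% = 1 µM Z-Phe-Ala-diazomethylketone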
IMP-1 inhibitor: blocks Pseudomonas aeruginosa IMP-1 metallo-beta-lactamase; purified IMP-1, nitrocefin hydrolysis, epi-absorbance fluorescence; inhibition, % at 5.6 µM; hit rate 0.45% among 290,000;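 active = inhibition above the mean plus 3 SD of all compounds in the same screening run, cut at about 4.5% in these data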;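 also: 0% = IMP-1 with DMSO and 100% = DMSO wells lacking enzyme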
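System: purified IMP-1 / Input: IMP-1 dispensed at 0.2 nM / Medium: 50 mM HEPES pH 7.1, 50 µM ZnSO4, 0.05% Brij 35 / Timing: 15 min enzyme–compound preincubation, then 25 min nitrocefin reaction, 25 °C / Technique: plate fluorescence quenching by hydrolysis product, ex 480/em 530 nm / Repeats: singlicate testing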
* marks the source's active call; other numbers are inactive results.

Results for COc1cccc(C2NC(=O)N(CCCC(=O)O)C(C)=C2C(=O)OCc2ccccc2)c1 (stereo not given) ?
Fh CTSL1 inh: -2.9

Results for N/N=C/C(=N\Nc1ccc(Cl)cc1)C(=O)c1ccncc1 ?
VIM-2 inhibitor: 8.8*; PfM18AAP inh: 4.4; Fh CTSL1 inh: 3.2; IMP-1 inhibitor: -3.4

What do the screens show for `CC1(C(=O)O)Sc2[nH]c(=O)sc2C2c3ccccc3OC(=O)C21` (stereo not given)?
VIM-2 inhibitor: -0.5; PfM18AAP inh: 30.2*; Fh CTSL1 inh: -2.6; IMP-1 inhibitor: -1.5

How did N#Cc1c(N)sc(=S)c2c1CCN(Cc1ccccc1)C2 do in these assays?
Fh CTSL1 inh: 108.8*

What do the screens show for `COC(=O)c1ccc(NS(=O)(=O)c2ccccc2)o1`?
VIM-2 inhibitor: -1.9; PfM18AAP inh: 1.7; Fh CTSL1 inh: -2.3; IMP-1 inhibitor: 4.9*

How did Cc1ccc(NC2CCCN(C(=O)c3ccc(C)c(N4CCNC4=O)c3)C2)cc1C (stereo not given) do in these assays?
VIM-2 inhibitor: -2.2; PfM18AAP inh: 11.5; Fh CTSL1 inh: -1.6; IMP-1 inhibitor: -1.9

Results for C/C(=N\Nc1cc(N2CCOCC2)ncn1)c1ccccc1 ?
VIM-2 inhibitor: -2.0; PfM18AAP inh: 1.2; Fh CTSL1 inh: -0.5; IMP-1 inhibitor: -5.5

What do the screens show for `Cc1nc(N2CCN(c3ccccn3)CC2)c2c(C)c(C(=O)Nc3c(C)cc(Br)cc3C)sc2n1`?
VIM-2 inhibitor: -4.6; PfM18AAP inh: 2.3; Fh CTSL1 inh: 18.5*; IMP-1 inhibitor: -3.4

How did C#CCN1C(=O)S/C(=C\c2ccc(-c3ccc(Cl)c(C(=O)O)c3)o2)C1=O do in these assays?
VIM-2 inhibitor: 9.3*; PfM18AAP inh: 12.3; Fh CTSL1 inh: 5.4; IMP-1 inhibitor: -3.1

What do the screens show for `CC(=O)c1cccc(OCc2cc(C(=O)NCCC3=CCCCC3)no2)c1`?
VIM-2 inhibitor: -2.1; PfM18AAP inh: -3.4; Fh CTSL1 inh: 3.6; IMP-1 inhibitor: -2.6

How did c1ccc(-n2nnnc2Oc2ccc(-n3ccnc3)cc2)cc1 do in these assays?
VIM-2 inhibitor: 10.9*; PfM18AAP inh: 6.5; Fh CTSL1 inh: -0.7; IMP-1 inhibitor: -3.5

How did O=C(CCl)N1CCCC1c1ccc2c(c1)OCCO2 (stereo not given) do in these assays?
VIM-2 inhibitor: -4.3; PfM18AAP inh: 10.5; Fh CTSL1 inh: 74.9*; IMP-1 inhibitor: 1.9

What do the screens show for `Cc1ccc(F)c(CNC(=O)C2CCC(=O)N(CCCN3CCCC3=O)C2)c1F` (stereo not given)?
VIM-2 inhibitor: -2.4; PfM18AAP inh: 2.3; Fh CTSL1 inh: -0.1; IMP-1 inhibitor: -3.2

What do the screens show for `O=C(COC(=O)c1cc(S(=O)(=O)NCc2ccccc2)ccc1O)c1cc2ccccc2o1`?
VIM-2 inhibitor: -1.5; PfM18AAP inh: -8.4; Fh CTSL1 inh: 3.1; IMP-1 inhibitor: -2.2

Results for COC(=O)c1ccc(N2NC(=O)/C(=C/c3cc(OC)c(O)c(OC)c3)C2=O)cc1 ?
VIM-2 inhibitor: -9.2; PfM18AAP inh: 31.1*; Fh CTSL1 inh: 12.1; IMP-1 inhibitor: -3.4

Results for COc1cc(C2NC(=O)NC(C)=C2C(=O)Nc2cccc(C)c2C)cc(OC)c1OC (stereo not given) ?
VIM-2 inhibitor: -3.1; PfM18AAP inh: 0.6; Fh CTSL1 inh: -1.4; IMP-1 inhibitor: -3.2

How did O=C(CN1C(=O)/C(=C\c2ccco2)SC1=S)Nc1ccc(O)cc1C(=O)O do in these assays?
VIM-2 inhibitor: -0.8; PfM18AAP inh: 38.8*; Fh CTSL1 inh: 0.5; IMP-1 inhibitor: 3.7

How did CC(C)(CNC(=O)c1cc(Cl)c(O)c(Cl)c1)N1CCCCC1 do in these assays?
VIM-2 inhibitor: -3.4; PfM18AAP inh: 3.5; Fh CTSL1 inh: -1.1; IMP-1 inhibitor: -2.1

What do the screens show for `CN1CCN(c2ccc(C(=O)c3ccccc3)cc2[N+](=O)[O-])CC1`?
VIM-2 inhibitor: 8.3*; PfM18AAP inh: 2.0; Fh CTSL1 inh: 3.2; IMP-1 inhibitor: -2.0

What do the screens show for `CC(=O)Nc1cc(-c2ccccc2)ccc1O`?
VIM-2 inhibitor: -2.5; PfM18AAP inh: 6.2; Fh CTSL1 inh: -4.3; IMP-1 inhibitor: -2.4

How did CCc1[nH]nc2c1C1(CCN(C(=O)c3ccccc3)CC1)C(C#N)=C(N)O2 do in these assays?
VIM-2 inhibitor: 10.8*; PfM18AAP inh: 6.1; Fh CTSL1 inh: 1.7; IMP-1 inhibitor: -9.2

What do the screens show for `O=C(Nc1ccccn1)NC1CCS(=O)(=O)C1` (stereo not given)?
VIM-2 inhibitor: -0.5; PfM18AAP inh: -6.1; Fh CTSL1 inh: -0.7; IMP-1 inhibitor: -2.9

What do the screens show for `O=C(Nc1ccccn1)NC1CCCCC1`?
VIM-2 inhibitor: 1.2; PfM18AAP inh: 2.3; Fh CTSL1 inh: -2.3; IMP-1 inhibitor: 4.7*

What do the screens show for `O=S(=O)(c1cc(Cl)ccc1Cl)N1CCN(c2ccccn2)CC1`?
VIM-2 inhibitor: -1.4; PfM18AAP inh: -1.1; Fh CTSL1 inh: -0.8; IMP-1 inhibitor: -1.3

How did O=C(Nc1ncc2c(n1)-c1ccccc1CC2)c1cccc(Cl)c1 do in these assays?
VIM-2 inhibitor: -2.7; PfM18AAP inh: 16.9; Fh CTSL1 inh: 0.3; IMP-1 inhibitor: -2.1
